Only some compounds are listed: those with a hit (about 2.4% of all), similar ones and a draw of the others.
LMPTP block: LMPTP (human) inhibition; P24666; recombinant LMPTP-A, OMFP fluorogenic substrate, fluorescence intensity; inhibition, % at 20 µM; 360,000 compounds, 0.22% hits; AID 651560;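 active = compounds that cut the enzyme signal by at least half of the control window in the single-dose screen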;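 also: plate controls were DMSO wells with enzyme plus substrate for no effect and substrate without enzyme for full effect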
Target sequence (P24666 whole entry, looked up): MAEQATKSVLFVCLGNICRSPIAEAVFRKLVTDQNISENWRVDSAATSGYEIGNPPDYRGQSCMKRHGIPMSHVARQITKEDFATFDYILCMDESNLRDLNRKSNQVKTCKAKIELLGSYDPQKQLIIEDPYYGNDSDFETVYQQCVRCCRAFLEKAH
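Material: LMPTP-A; amount: 0.625 nM enzyme; doses: single 20 µM dose; times: reaction 50 min, room temperature, dark; technique: fluorescence intensity of OMFP turnover product; benchmarks: no-enzyme and uninhibited controls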
DNMT1 inh: inhibitors of human DNMT1. P26358. DNMT1 molecular beacon, Hinp1I cleavage, fluorescence. inhibition (reported as % activation of signal), % at 10 µM. 360,000 compounds, 0.83% hits; in the data active = inhibition above about 50%
STEP block: STEP (human) phosphatase inhibition. P54829. recombinant STEP, OMFP fluorogenic substrate, fluorescence. inhibition, % at 20 µM. 360,000 compounds, 0.25% hits. AID 588621;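 active = inhibition at 20 µM, scaled per plate between control wells, above about 37%, limit read from the data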;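 also: 0% = DMSO with enzyme and substrate and 100% = substrate only without enzyme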
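Material: STEP (striatal-enriched tyrosine phosphatase) enzyme, cell-free | Medium: 50 mM Bis-Tris pH 6.0 with 2.5 mM DTT and 0.005% Tween 20 | Read-out: Percent inhibition scaled to no-enzyme and uninhibited-enzyme controls, plate-pattern corrected | Signal: Fluorescence read at 480 nm ex / 540 nm em | Times: 20 min reaction, room temperature, in the dark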
Scp-1 inhibitor: inhibitors of human Scp-1 phosphatase. Q9GZU7. Recombinant Scp1, phosphopeptide, malachite green phosphate absorbance. inhibition, % at 20 µM. 340,000 compounds, 0.88% hits. AID 493091;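 active = inhibition above about 50% at 20 µM, limit read from the data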;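 also: plate controls were DMSO wells with enzyme for no effect and wells lacking enzyme for full effect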
Target sequence (Q9GZU7 76-261 limits assumed): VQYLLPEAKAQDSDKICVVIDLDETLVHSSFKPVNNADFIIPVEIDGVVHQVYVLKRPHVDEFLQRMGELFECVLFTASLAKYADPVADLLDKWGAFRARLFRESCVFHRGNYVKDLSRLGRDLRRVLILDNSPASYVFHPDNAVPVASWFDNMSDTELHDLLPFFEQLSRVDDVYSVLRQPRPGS
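Test system: SCP-1 catalytic domain; Buffer or medium: Acidic Tris acetate buffer with magnesium and detergent; Also added: Phosphorylated 17-residue peptide substrate; Compound: single 20 µM dose, 1% DMSO; Schedule: enzyme reaction 45 min at room temperature, colour 5 min, stabilisation 30 min; Signal: Phosphate-binding colour reagent, absorbance read at 630 nm.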
NadD block: inhibitors of Staphylococcus aureus NadD; AID 602399; purified NadD enzyme, colorimetric absorbance read-out; inhibition, % at 20 µM; 360,000 compounds, 0.78% hits; in the data active = inhibition above about 26%
SUMO1-SIM PPI: modulators of human SUMO1-mediated protein-protein interactions. 360,000 compounds, 0.33% hits. inhibition, % at 20 µM. P63165. SUMO1 binding to a labelled peptide, TR-FRET, 1 h. AID 602429; in the data active = inhibition above about 37%
Target sequence (P63165 whole entry, looked up): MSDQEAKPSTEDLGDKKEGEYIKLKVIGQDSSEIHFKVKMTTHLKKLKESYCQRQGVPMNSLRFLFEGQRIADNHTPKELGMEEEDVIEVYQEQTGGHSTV
NadD conf: confirmation of Staphylococcus aureus NadD inhibitors; shares compounds with NadD block; purified S. aureus NadD, colorimetric enzyme assay; inhibition, % at 20 µM; 2,000 compounds, 13% hits; AID 624309; in the data active = inhibition mostly above about 42%, no sharp cut-off; inactive = mostly below about 42%
* hit, by the source's call; · = no result given.

SMILES	LMPTP block	DNMT1 inh	STEP block	Scp-1 inhibitor	NadD block	SUMO1-SIM PPI	NadD conf
CCC1Sc2ccc(S(=O)(=O)CCC(=O)Nc3ccc(C(=O)OC)cc3)cc2NC1=O (stereo unspecified)	-0.7	16.6	-0.3	14.2	-1.5	12.9	·
CCN(CC)c1ccc(/C=N/NC(=O)c2nnn(-c3nonc3N)c2-c2ccc(C)cc2)cc1	1.3	-14.4	0.0	-4.5	47.1*	-7.6	25.2
COc1cc2[nH]c3c(c2cc1OC)CCN1CCCC[C@@H]31	1.4	-11.0	0.6	1.4	2.6	1.6	·
O=C(NNC(=O)c1cc(-c2ccc(Br)cc2)nc2ccccc12)c1csc(N2CCOCC2)n1	1.9	-3.5	0.1	-3.3	31.2*	-4.1	30.4
CCOC(=O)C1=C(C)N=c2s/c(=C\c3ccc(O)c([N+](=O)[O-])c3)c(=O)n2C1c1ccccc1OC (stereo unspecified)	-0.9	-26.5	2.2	13.0	37.7*	-21.0	5.4
COC(=O)c1ccc(/C=C/C(=O)OCC(=O)Nc2sccc2C(N)=O)cc1	5.5	-11.5	-2.1	1.9	5.3	-9.3	·
C#CCn1c(=NC(=O)c2cc(-c3cccs3)nc3ccccc23)sc2cc(S(N)(=O)=O)ccc21	2.8	-3.5	-1.4	15.5	53.3*	2.4	54.8*
Cc1ccc(Nc2nnc(SC/C(O)=C(\C#N)c3nc4ccccc4[nH]3)s2)c(C)c1	0.9	-20.5	-2.4	-4.9	55.7*	24.3	60.5*
CC(C)C[C@H]1CN([C@@H](CC(C)C)CN2CCC[C@@H]2CN2C(=S)NC[C@@H]2Cc2ccc(O)cc2)C(=S)N1CC1CCCCC1	5.5	-9.6	11.7	·	29.7*	8.3	10.7
Cc1cccc(N2CC(C(=O)Nc3nnc(SCc4cccnc4)s3)CC2=O)c1 (stereo unspecified)	5.9	11.0	1.4	3.5	15.1	-1.2	·
CS(=O)(=O)CCC(C(=O)O)N1C(=O)c2ccc(Oc3ccc(Cl)cc3)cc2C1=O (stereo unspecified)	-1.6	1.2	2.5	-13.2	-3.6	-10.0	·
Oc1ccc(C[C@H]2CNC(=S)N2CC2CCCN2C[C@H](Cc2ccccc2)N2C[C@H](Cc3ccc(O)cc3)N(CC3CCCCC3)C2=S)cc1 (stereo partly specified)	4.4	-40.1	1.5	·	53.4*	8.1	19.5
CCCCOc1cccc(C2/C(=C(\O)c3ccc4c(c3)OCCO4)C(=O)C(=O)N2CCN2CCOCC2)c1 (stereo unspecified)	0.7	-4.0	0.4	0.3	46.6*	-4.9	45.5
CCOC(=O)C1=C(C)N=c2s/c(=C/c3cccc([N+](=O)[O-])c3O)c(=O)n2C1c1ccc(OC)cc1OC (stereo unspecified)	-0.3	-7.0	6.1	-2.4	35.6*	2.6	8.6
Cc1cc(C)c2sc(NNC(=O)c3ccc(S(=O)(=O)N4CCc5ccccc5C4)cc3)nc2c1	2.3	-21.5	2.1	-4.8	63.7*	-4.2	55.6*
S=c1[nH]nc(-c2ccco2)n1-c1ccccc1Cl	-2.9	-0.1	-1.7	-13.8	-4.6	0.8	·
O=C(/C=C/c1ccccc1Cl)N(c1ccccn1)C1CCCCC1	-0.3	-14.7	2.3	-8.7	-1.0	1.1	·
CCN(CC)C(=S)Sc1c(-c2ccccc2)c2cc(Cl)ccc2[nH]c1=O	3.3	-14.6	12.2	-1.6	39.1*	-3.8	0.5
Oc1ccc(C[C@@H](CN2CCCC2CN2C(=S)NC[C@@H]2Cc2ccccc2)N2C[C@H](Cc3ccccc3)N(CC3CCCCCC3)C2=S)cc1 (stereo partly specified)	3.7	·	·	·	45.5*	3.8	-4.3
